Screens as filed in PubChem.
Hits are enriched below; roughly 1.5% of the tested compounds scored in any of these assays.
PKA-R2B act – activates the human PKA-R2B holoenzyme complex | P22694+P31323 | PKA-R2B holoenzyme dissociation, Cy5-IP20 fluorescence polarization; R2B truncated from residue 108, S112A mutant; 0% DMSO only, 100% 113 µM cGMP | activation, % at 11.4 µM | actives 0.079% (n = 340,000) | AID 504700;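 active means activation above a cutoff set at the mean over all compounds plus 3 SD, cut at about 18% in these data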;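 further: higher means more holoenzyme dissociation and a rise in polarization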
CRFR2-BP antag – antagonists of CRF-binding protein/CRF-R2 receptor complex | HEK293 CRF-R2/CRF-BP, CRF-induced calcium fluorescence | inhibition, % at 11.8 µM | actives 0.59% (n = 350,000) | AID 588475;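 active means inhibition of the ligand-induced calcium signal above about 50% at the single tested concentration, limit read from the data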
SIRT5 block – sirtuin-5 (human) deacylase inhibition. Q9NXA8. Purified SirT5, succinyl-peptide AMC, trypsin-coupled fluorescence. inhibition, % at 15 µM. actives 1.1% (n = 330,000). AID 652115; in the data active means inhibition above about 15%
Target sequence (Q9NXA8 whole entry, looked up): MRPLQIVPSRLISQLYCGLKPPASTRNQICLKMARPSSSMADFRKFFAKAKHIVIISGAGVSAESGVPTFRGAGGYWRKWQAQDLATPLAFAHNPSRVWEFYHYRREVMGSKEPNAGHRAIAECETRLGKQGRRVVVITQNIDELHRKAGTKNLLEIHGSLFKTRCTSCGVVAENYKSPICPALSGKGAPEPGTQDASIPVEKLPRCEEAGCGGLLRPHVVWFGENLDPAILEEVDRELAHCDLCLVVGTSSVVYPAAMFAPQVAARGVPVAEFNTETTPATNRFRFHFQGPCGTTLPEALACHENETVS
PKA-R1A activ – activates the PKA-R1A holoenzyme complex; actives 0.083% (n = 340,000); PKA-R1A dissociation, Cy5-IP20 fluorescence polarization; scaled: DMSO 0%, 113 µM cGMP 100%; activation, % at 11.4 µM; AID 504707; P00514+P68181;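 active means percent activation above the mean of all tested compounds plus 3 SD, cut at about 19% in these data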;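 further: higher means more PKAc released from R1A so a rise in polarization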
S100A4 MyoIIA – S100A4-myosin IIA interaction inhibition | actives 0.14% (n = 360,000) | S100A4/TAMRA-MyoIIA peptide fluorescence polarization | AID 652163 | inhibition, % at 10.7 µM | P26447;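 active means mean inhibition of at least 70% across replicates, with every replicate also reaching that level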
Target sequence (P26447 whole entry, looked up): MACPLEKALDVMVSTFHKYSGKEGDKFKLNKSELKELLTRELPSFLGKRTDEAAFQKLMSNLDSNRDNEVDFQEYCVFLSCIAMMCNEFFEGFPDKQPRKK
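Test system – S100A4 monomer (human) · Compound – single-point compound testing · Schedule – 5 min incubation before reading · Probe or stimulus – TAMRA-labelled myosin IIA heavy-chain peptide probe, 5 nM · Benchmarks – neutral control DMSO, positive control TFP · Medium – Calcium-containing HEPES buffer, pH 7.2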
* hit, by the source's call; ! = not confirmed by another sample.

How did CCOc1ccccc1C(=O)OCC(=O)NCC1CCCO1 (stereo not drawn) do in these assays?
PKA-R2B act: -4; CRFR2-BP antag: 108*; SIRT5 block: 1; PKA-R1A activ: -1; S100A4 MyoIIA: 4

Results for O=C(Cc1ccccc1)NN1C(=O)c2ccccc2C1=O ?
PKA-R2B act: -3; CRFR2-BP antag: 10; SIRT5 block: 1; PKA-R1A activ: -8; S100A4 MyoIIA: -1

How did CCn1c(SCC(=O)Nc2nccs2)nnc1-c1cc2cccc(OC)c2o1 do in these assays?
PKA-R2B act: -2; CRFR2-BP antag: 18; PKA-R1A activ: -1

Results for O=C(c1ccc(F)cc1)N1CC(=O)N2[C@H](C1)[C@@H](c1ccc(C#CCC3CCCC3)cc1)[C@@H]2CO ?
SIRT5 block: -3; S100A4 MyoIIA: 7

How did CO[C@H]1CN(C)C(=O)c2cccc(C#N)c2OC[C@H]2O[C@H](CC[C@@H]2OC)CCN(C)C(=O)[C@H]1C do in these assays?
SIRT5 block: 21*; S100A4 MyoIIA: -26

How did CC(=O)Nc1ccc(S(=O)(=O)Nc2nc3ccccc3nc2Nc2ccc(C(=O)O)c(O)c2)cc1 do in these assays?
PKA-R2B act: -8; CRFR2-BP antag: -13; SIRT5 block: 47*; PKA-R1A activ: -5; S100A4 MyoIIA: -6

What do the screens show for `C/C=C/c1ccc2c(c1)O[C@H](CN(C)Cc1ccccc1)[C@@H](C)CN([C@H](C)CO)S2(=O)=O`?
SIRT5 block: 12; S100A4 MyoIIA: -16

What do the screens show for `C[C@@H]1CN([C@H](C)CO)C(=O)c2cc(NS(=O)(=O)c3cn(C)cn3)ccc2O[C@H]1CN(C)Cc1ccc2c(c1)OCO2`?
SIRT5 block: -11; S100A4 MyoIIA: -67

How did COc1ccc(CCNC(=O)C(CCC(N)=O)NS(=O)(=O)c2ccc(Cl)cc2)cc1OC (stereo not drawn) do in these assays?
PKA-R2B act: 2; CRFR2-BP antag: 6; SIRT5 block: -3; PKA-R1A activ: -11; S100A4 MyoIIA: -4

How did O=C(NCCCCc1ccccc1)c1cccc([N+](=O)[O-])c1 do in these assays?
PKA-R2B act: -1; CRFR2-BP antag: 40; SIRT5 block: 0; PKA-R1A activ: 5; S100A4 MyoIIA: 1

How did CC(C)NC(=O)N(C)C[C@@H]1OCCCC[C@@H](C)Oc2ccc(N(C)C)cc2C(=O)N([C@@H](C)CO)C[C@@H]1C do in these assays?
SIRT5 block: 3; S100A4 MyoIIA: 4

What do the screens show for `C[C@@H]1CN([C@H](C)CO)C(=O)c2cc(C#C[C@@H](C)O)cnc2O[C@H]1CN(C)CC1CCCCC1`?
SIRT5 block: -8; S100A4 MyoIIA: -3

What do the screens show for `CCCN(C)C[C@@H]1OCCCC[C@H](C)Oc2ccc(NC(=O)CCC(F)(F)F)cc2C(=O)N([C@H](C)CO)C[C@@H]1C`?
SIRT5 block: 3; S100A4 MyoIIA: 16

How did CN(C)C(=O)C[C@@H]1C=C[C@H](NC(=O)Nc2cccc(F)c2)[C@@H](CO)O1 do in these assays?
SIRT5 block: 8; S100A4 MyoIIA: 97*

Results for Cn1c(=O)n(C)c2cc(NS(=O)(=O)c3ccc(Cl)s3)ccc21 ?
PKA-R2B act: -11; CRFR2-BP antag: -8; SIRT5 block: 18*; PKA-R1A activ: -11; S100A4 MyoIIA: -4

Results for C[C@H](CO)N1C[C@H](C)[C@@H](CN(C)Cc2ccc(-c3ccccc3)cc2)Oc2cc(C#C[C@@H](C)O)ccc2S1(=O)=O ?
SIRT5 block: -2; S100A4 MyoIIA: 2

What do the screens show for `CCN(CC)CCSc1nc(O)c(-c2ccccc2)c(=O)n1-c1ccccc1`?
PKA-R2B act: -1; CRFR2-BP antag: -11; SIRT5 block: 16*; PKA-R1A activ: -12; S100A4 MyoIIA: -2

Results for COc1ccccc1CN1[C@H](CO)[C@H]2c3ccccc3N(C(=O)C3CCCCC3)C[C@H]21 ?
SIRT5 block: 2; S100A4 MyoIIA: -1

Results for C[C@@H]1CN([C@@H](C)CO)C(=O)c2cc(NS(=O)(=O)c3ccc(Cl)cc3)ccc2O[C@@H]1CN(C)Cc1ccc(Cl)c(Cl)c1 ?
SIRT5 block: 8; S100A4 MyoIIA: 10

How did CO[C@@H]1CN(C)C(=O)c2cc(NC(=O)CC(F)(F)F)ccc2OC[C@@H](C)N(S(=O)(=O)c2cn(C)cn2)C[C@@H]1C do in these assays?
S100A4 MyoIIA: 6

What do the screens show for `COc1ccc(Cl)cc1Nc1nc(NCCO)nc(N2CCCCC2)n1`?
PKA-R2B act: -3; CRFR2-BP antag: 51*; SIRT5 block: -3; PKA-R1A activ: 9; S100A4 MyoIIA: -1

Results for O=C(CCN1CCCCC1)N[C@H]1CC[C@H](CC(=O)N2CCC(Cc3ccccc3)CC2)O[C@@H]1CO ?
SIRT5 block: 39*; S100A4 MyoIIA: -27

What do the screens show for `CCOC(=O)c1cccc(NC(=O)c2ccc3c(c2)OCO3)c1`?
PKA-R2B act: 5; CRFR2-BP antag: 2; SIRT5 block: 19*; PKA-R1A activ: 5; S100A4 MyoIIA: 3

What do the screens show for `CCn1ncc(C(=O)Nc2ccc([N+](=O)[O-])cc2OC)c1C`?
PKA-R2B act: 2; CRFR2-BP antag: 51*; SIRT5 block: -2; PKA-R1A activ: -3; S100A4 MyoIIA: -3

What do the screens show for `COc1ccc2c3c(n(C)c2c1)[C@@H](CO)N(Cc1ccc(Cl)cc1)CC31CN(CC2CC2)C1`?
S100A4 MyoIIA: 9

What do the screens show for `COc1ccc2c3c(n(C)c2c1)[C@H](CO)N(Cc1ccc(F)cc1)CC31CN(C)C1`?
S100A4 MyoIIA: -6

Results for S=C(NCCCN1CCOCC1)Nc1cccc(-c2nnc3n2CCCCC3)c1 ?
PKA-R2B act: 10; CRFR2-BP antag: 8; SIRT5 block: 16*; PKA-R1A activ: 5; S100A4 MyoIIA: -1

How did C[C@@H]1CN([C@H](C)CO)S(=O)(=O)c2ccc(C#CC3CCCCC3)cc2O[C@@H]1CN(C)Cc1cccnc1 do in these assays?
SIRT5 block: 99*; S100A4 MyoIIA: -25

How did COc1ccc(C[C@H]2CN3C(=NC[C@@H]3Cc3ccc(O)cc3)N2C[C@H](C)NC(=O)CCC2CCCCC2)cc1 do in these assays?
PKA-R2B act: -11; CRFR2-BP antag: -4; SIRT5 block: 31*; PKA-R1A activ: -6; S100A4 MyoIIA: 7

Results for CCc1ccc2[nH]c(C(=O)Nc3ccc4c(c3)OCO4)cc2c1 ?
PKA-R2B act: 0; CRFR2-BP antag: 69*; SIRT5 block: 0; PKA-R1A activ: -3; S100A4 MyoIIA: -2

How did CCOc1cc(/C=N/Nc2ccc(C(=O)O)cc2)ccc1OC(=O)c1ccccc1C do in these assays?
PKA-R2B act: -4; CRFR2-BP antag: -26; SIRT5 block: 26*; PKA-R1A activ: -18; S100A4 MyoIIA: -5

Results for Cc1ccc2nc(SCC(=O)N3CCOCC3)[nH]c2c1 ?
PKA-R2B act: 7; CRFR2-BP antag: 78*; PKA-R1A activ: -9
